Results published in ChEMBL document CHEMBL1165965, “Synthesis and structure-activity relationships of 1,2,3,4-tetrahydropyrido[2,3-b]pyrazines as potent and selective inhibitors of the anaplastic lymphoma kinase” (Bioorg Med Chem, 2010).

What was measured:
[1] = system: Proto-oncogene tyrosine-protein kinase receptor Ret (Homo sapiens), P07949 [V804L]; assay: Inhibition of RET V804L mutant at 1 uM
[2] = molecular target: Serine/threonine-protein kinase pim-1 (Homo sapiens) (UniProt P11309); assay: Inhibition of PIM1 at 1 uM
Serine/threonine-protein kinase pim-1 (Homo sapiens), sequence (P11309 whole entry, looked up): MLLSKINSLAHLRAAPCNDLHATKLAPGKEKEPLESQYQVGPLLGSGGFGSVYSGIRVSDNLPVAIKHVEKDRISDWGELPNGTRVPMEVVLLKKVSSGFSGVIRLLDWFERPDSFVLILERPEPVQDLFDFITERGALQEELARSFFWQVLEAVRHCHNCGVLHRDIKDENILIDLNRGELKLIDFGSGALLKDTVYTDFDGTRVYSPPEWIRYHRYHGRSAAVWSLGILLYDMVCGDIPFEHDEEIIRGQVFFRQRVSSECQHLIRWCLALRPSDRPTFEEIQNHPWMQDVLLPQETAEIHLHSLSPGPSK

[3] = molecular target: Wee1-like protein kinase 2 (Homo sapiens) (UniProt P0C1S8); assay: Inhibition of WEE2 at 1 uM
Wee1-like protein kinase 2 (Homo sapiens), sequence (P0C1S8 whole entry, looked up): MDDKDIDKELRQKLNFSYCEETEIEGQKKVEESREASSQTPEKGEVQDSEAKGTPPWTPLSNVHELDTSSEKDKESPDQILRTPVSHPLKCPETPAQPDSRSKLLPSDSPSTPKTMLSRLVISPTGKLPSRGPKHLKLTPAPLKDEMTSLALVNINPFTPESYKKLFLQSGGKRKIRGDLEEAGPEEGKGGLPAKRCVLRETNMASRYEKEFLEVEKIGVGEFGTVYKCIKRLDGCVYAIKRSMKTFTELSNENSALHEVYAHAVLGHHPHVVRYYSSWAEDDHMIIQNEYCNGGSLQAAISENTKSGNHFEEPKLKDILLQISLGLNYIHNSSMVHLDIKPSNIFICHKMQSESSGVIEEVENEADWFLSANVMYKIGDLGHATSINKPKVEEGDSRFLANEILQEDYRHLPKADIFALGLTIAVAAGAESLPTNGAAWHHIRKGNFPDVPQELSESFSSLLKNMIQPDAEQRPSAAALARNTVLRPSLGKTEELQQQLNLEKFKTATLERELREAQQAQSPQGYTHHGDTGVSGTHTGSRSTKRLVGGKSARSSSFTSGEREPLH

[4] = molecular target: Serine/threonine-protein kinase 32B (Homo sapiens) (UniProt Q9NY57); assay: Inhibition of YANK2 at 1 uM
Serine/threonine-protein kinase 32B (Homo sapiens), sequence (Q9NY57 whole entry): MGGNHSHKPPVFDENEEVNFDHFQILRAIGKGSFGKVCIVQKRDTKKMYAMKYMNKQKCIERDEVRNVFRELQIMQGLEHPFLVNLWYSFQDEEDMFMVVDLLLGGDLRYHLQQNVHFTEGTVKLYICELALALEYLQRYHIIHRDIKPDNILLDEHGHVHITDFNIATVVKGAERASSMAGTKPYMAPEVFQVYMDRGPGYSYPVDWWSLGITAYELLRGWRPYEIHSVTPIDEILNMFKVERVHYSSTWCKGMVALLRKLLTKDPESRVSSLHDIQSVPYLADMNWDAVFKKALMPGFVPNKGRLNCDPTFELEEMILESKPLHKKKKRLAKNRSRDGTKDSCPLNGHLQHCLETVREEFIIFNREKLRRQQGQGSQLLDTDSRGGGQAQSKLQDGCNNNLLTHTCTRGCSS

[5] = molecular target: Mitogen-activated protein kinase 8 (Homo sapiens) (UniProt P45983); assay: Inhibition of JNK1 at 1 uM
Mitogen-activated protein kinase 8 (Homo sapiens), sequence (P45983 whole entry): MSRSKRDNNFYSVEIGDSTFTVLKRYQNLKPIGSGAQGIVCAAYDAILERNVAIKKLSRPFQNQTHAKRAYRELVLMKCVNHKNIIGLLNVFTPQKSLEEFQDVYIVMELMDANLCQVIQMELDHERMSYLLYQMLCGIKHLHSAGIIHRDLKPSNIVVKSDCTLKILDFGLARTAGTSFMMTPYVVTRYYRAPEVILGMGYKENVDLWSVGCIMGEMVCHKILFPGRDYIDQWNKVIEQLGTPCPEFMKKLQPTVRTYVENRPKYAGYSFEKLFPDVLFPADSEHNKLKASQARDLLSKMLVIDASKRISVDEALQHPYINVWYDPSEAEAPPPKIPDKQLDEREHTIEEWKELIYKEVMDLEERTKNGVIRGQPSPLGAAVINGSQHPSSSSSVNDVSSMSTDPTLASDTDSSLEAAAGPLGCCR
Procedure, shortened: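 Single-concentration screen on the Ambit KINOMEscan platform, run against a panel of 250–400 kinases. Per-kinase inhibition was also summarized as S(90), the fraction of kinases inhibited by more than 90%.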

[6] = molecular target: T1, Cytoplasmic tyrosine-protein kinase BMX (Homo sapiens) (UniProt P51813); assay: Inhibition of BMX at 1 uM
T1 sequence (whole entry): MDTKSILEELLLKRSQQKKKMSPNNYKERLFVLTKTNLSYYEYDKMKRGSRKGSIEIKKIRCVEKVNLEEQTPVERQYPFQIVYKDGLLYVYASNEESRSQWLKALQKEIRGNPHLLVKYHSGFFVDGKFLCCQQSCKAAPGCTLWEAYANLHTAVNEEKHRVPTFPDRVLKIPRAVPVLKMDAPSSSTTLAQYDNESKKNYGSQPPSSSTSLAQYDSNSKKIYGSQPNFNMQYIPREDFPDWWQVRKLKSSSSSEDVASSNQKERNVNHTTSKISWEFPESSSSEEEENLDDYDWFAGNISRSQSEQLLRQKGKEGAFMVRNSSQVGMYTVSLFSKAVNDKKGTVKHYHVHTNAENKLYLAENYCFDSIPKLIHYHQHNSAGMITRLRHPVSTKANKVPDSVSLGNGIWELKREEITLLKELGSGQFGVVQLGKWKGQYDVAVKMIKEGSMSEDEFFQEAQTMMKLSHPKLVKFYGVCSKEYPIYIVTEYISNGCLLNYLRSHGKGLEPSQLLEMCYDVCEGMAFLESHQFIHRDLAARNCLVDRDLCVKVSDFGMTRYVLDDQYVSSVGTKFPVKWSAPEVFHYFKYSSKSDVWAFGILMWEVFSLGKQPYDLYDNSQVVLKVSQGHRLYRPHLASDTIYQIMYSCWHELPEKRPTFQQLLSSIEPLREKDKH
Procedure, shortened: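 Ambit KINOMEscan screen at a single concentration across a 250–400 kinase panel, recorded as percent inhibition. Selectivity was expressed as S(90), the fraction of kinases inhibited >90%.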

[7] = molecular target: T2, Serine/threonine-protein kinase Nek5 (Homo sapiens) (UniProt Q6P3R8); assay: Inhibition of NEK5 at 1 uM
T2 sequence (whole entry): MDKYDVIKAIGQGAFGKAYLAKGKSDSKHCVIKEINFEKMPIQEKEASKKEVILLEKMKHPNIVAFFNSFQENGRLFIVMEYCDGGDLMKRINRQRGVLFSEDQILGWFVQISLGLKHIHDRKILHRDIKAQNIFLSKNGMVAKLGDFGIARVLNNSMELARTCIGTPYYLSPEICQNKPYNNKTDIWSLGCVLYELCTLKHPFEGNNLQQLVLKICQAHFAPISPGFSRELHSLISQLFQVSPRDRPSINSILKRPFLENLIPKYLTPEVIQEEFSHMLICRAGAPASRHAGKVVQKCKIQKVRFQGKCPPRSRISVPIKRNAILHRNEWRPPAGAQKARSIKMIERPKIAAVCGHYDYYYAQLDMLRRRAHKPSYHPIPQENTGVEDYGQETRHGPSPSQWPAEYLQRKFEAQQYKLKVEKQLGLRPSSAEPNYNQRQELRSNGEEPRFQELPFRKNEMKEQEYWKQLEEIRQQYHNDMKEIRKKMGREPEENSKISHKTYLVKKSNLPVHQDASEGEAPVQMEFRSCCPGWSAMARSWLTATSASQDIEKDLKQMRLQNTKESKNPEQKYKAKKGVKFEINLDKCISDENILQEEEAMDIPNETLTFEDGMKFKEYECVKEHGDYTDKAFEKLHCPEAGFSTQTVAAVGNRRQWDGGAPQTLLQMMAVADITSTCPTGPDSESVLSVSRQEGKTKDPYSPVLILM

[8] = molecular target: T3, Calcium/calmodulin-dependent protein kinase type IV (Homo sapiens) (UniProt Q16566); assay: Inhibition of CAMK4 at 1 uM
T3 sequence (whole entry): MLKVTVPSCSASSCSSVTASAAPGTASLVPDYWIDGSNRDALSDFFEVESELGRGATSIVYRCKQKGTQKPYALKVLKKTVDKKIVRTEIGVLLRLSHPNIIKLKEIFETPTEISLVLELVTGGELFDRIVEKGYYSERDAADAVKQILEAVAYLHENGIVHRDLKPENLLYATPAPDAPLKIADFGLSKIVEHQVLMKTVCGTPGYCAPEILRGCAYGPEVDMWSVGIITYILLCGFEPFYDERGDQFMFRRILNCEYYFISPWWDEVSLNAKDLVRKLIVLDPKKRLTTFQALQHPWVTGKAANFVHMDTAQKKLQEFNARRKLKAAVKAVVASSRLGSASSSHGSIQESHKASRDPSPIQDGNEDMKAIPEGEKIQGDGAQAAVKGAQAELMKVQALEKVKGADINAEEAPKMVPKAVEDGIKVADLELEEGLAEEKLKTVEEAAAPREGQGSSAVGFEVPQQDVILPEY

[9] = molecular target: Ribosomal protein S6 kinase alpha-6 (Homo sapiens) (UniProt Q9UK32); assay: Inhibition of RPS6KA6 C-terminal domain2 at 1 uM
Ribosomal protein S6 kinase alpha-6 (Homo sapiens), sequence (Q9UK32 whole entry, the tested form may be a part): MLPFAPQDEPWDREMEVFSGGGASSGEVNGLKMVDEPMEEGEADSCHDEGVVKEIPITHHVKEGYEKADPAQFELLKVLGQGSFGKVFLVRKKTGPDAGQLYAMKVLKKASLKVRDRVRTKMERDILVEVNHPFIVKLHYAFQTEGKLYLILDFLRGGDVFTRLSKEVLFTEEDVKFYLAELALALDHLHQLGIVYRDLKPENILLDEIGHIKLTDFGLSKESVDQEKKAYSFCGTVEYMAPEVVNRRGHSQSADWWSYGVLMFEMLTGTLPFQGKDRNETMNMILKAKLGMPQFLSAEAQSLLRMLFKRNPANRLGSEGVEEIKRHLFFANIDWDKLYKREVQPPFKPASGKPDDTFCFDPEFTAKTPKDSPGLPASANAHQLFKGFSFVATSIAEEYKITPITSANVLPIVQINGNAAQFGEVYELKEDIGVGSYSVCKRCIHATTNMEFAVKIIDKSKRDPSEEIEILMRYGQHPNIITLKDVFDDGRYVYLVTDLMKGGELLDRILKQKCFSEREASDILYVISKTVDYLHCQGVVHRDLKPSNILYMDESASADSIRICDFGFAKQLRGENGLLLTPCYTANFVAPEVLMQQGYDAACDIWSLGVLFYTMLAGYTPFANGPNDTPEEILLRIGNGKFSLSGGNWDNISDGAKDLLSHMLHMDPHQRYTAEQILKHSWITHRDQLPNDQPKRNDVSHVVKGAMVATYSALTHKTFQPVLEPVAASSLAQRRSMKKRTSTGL

Proto-oncogene tyrosine-protein kinase receptor Ret (Homo sapiens), P07949 [V804L], sequence (P07949 whole entry V804L): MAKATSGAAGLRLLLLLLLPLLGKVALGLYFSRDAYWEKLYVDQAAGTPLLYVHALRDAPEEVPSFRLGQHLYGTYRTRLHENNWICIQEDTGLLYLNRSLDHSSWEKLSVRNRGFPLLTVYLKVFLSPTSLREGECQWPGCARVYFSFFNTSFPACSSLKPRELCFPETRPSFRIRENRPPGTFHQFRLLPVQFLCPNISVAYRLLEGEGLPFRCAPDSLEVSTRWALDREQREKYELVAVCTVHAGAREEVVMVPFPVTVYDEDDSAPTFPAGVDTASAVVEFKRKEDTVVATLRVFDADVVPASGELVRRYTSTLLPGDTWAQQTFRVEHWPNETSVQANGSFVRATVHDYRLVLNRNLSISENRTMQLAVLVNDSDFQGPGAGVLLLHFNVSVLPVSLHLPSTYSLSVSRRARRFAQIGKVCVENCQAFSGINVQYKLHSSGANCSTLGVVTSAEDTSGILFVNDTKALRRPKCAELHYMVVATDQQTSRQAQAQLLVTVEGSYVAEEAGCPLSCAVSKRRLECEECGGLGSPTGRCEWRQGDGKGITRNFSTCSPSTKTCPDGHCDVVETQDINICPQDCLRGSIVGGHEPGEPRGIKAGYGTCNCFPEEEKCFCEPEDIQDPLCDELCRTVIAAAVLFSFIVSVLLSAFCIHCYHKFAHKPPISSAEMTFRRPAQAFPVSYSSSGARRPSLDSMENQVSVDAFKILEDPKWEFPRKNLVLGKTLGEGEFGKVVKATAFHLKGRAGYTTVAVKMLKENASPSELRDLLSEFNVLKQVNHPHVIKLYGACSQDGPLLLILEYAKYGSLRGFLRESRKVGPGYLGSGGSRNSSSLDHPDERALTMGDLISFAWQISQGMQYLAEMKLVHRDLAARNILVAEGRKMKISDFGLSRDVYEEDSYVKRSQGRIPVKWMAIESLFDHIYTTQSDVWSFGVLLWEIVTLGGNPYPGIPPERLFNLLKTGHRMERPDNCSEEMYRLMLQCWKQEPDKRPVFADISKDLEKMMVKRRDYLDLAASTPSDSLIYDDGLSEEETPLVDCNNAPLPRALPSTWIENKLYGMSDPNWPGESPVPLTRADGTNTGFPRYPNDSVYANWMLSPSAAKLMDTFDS

Row | inhibition [1] [%] | inhibition [2] [%] | inhibition [3] [%] | inhibition [4] [%] | inhibition [5] [%] | inhibition [6] [%] | inhibition [7] [%] | inhibition [8] [%] | inhibition [9] [%] | Compound
1 | < 50 | < 50 | < 50 | < 50 | < 50 | < 50 | < 50 | < 50 | < 50 | CN1CCN(c2ccc(-c3cnc4c(c3)N(Cc3cc(Cl)ccc3Cl)CCN4)cn2)CC1
2 |  | < 50 |  | < 50 | < 50 | < 50 |  |  | < 50 | COC1CCN(C(=O)c2ccc(-c3cnc4c(c3)N(Cc3cc(Cl)ccc3C(F)(F)F)CCN4)cc2)CC1
3 | 89 | < 50 | < 50 | < 50 | < 50 | < 50 | < 50 | < 50 | < 50 | FC(F)(F)c1ccc(Cl)cc1CN1CCNc2ncc(-c3ccnc(N4CCNCC4)c3)cc21
4 | < 50 | < 50 | < 50 | < 50 | < 50 | < 50 | < 50 | < 50 | < 50 | CN1CCN(c2ccc(-c3cnc4c(c3)N(Cc3c(F)ccc(F)c3Cl)CCN4)cn2)CC1
5 | < 50 | < 50 | < 50 | < 50 | < 50 | < 50 | < 50 | < 50 | < 50 | CN1CCN(c2ccc(-c3cnc4c(c3)N(Cc3cc(F)ccc3F)CCN4)cn2)CC1

More lines, now with the values behind:

Row | Compound | inhibition [1] [%] | inhibition [2] [%] | inhibition [3] [%] | inhibition [4] [%] | inhibition [5] [%] | inhibition [6] [%] | inhibition [7] [%] | inhibition [8] [%] | inhibition [9] [%]
6 | CN1CCN(c2ccc(-c3cnc4c(c3)N(Cc3cc(Cl)ccc3C(F)(F)F)CCN4)cn2)CC1 | < 50 | < 50 | < 50 | < 50 | < 50 | < 50 | < 50 | < 50 | < 50
7 | O=C(c1ccc(-c2cnc3c(c2)N(Cc2cc(Cl)ccc2C(F)(F)F)CCN3)cc1)N1CCCCC1 |  | < 50 |  | < 50 | < 50 | < 50 |  |  | < 50
8 | CC(=O)N1CCN(c2cc(-c3cnc4c(c3)N(Cc3cc(Cl)ccc3C(F)(F)F)CCN4)ccn2)CC1 | < 50 | < 50 | < 50 | < 50 | < 50 | < 50 | < 50 | < 50 | < 50
9 | O=C(O)c1ccc(-c2cnc3c(c2)N(Cc2cc(Cl)ccc2C(F)(F)F)CCN3)cc1 |  | < 50 |  | < 50 | < 50 | < 50 |  |  | < 50
10 | O=C(c1ccc(-c2cnc3c(c2)N(Cc2cc(Cl)ccc2C(F)(F)F)CCN3)cc1)N1CCC(N2CCCC2)CC1 |  | < 50 |  | < 50 | < 50 | < 50 |  |  | < 50
